Measurements reported in ChEMBL document CHEMBL1782023, “Spirocyclic lignans from Guaiacum (Zygophyllaceae) induce apoptosis in human breast cancer cell lines” (J Nat Prod, 2011).
Activity calls are given as the source filed them. No cut-off for these calls is given here.

How the values were obtained:
MDA-MB-231 [1] = test: Cell cycle arrest in human MDA-MB-231 cells assessed as decrease in cells in S phase after 24 hrs using annexin V/propidium iodide staining by flow cytometry; format: functional, cell-based
Method in brief: (§1)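 Cells cultured in RPMI 1640 with 10% heat-inactivated FCS, 37 °C, 5% CO2. After 24 h of growth, cells were treated with test samples dissolved in DMSO for a further 24 h. Cell cycle distribution was measured by FACS with annexin V/propidium iodide double staining. For DNA content, singlet events were gated and 10 000-20 000 events were acquired. Read-out: percentage of cells in S phase and in sub-G0 phase.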

MDA-MB-231 [2] = test: Cell cycle arrest in human MDA-MB-231 cells assessed as increase of cells in sub-G0 phase after 24 hrs using annexin V/propidium iodide staining by flow cytometry; format: functional, cell-based; method in brief: as §1
MDA-MB-231 [3] = test: Induction of apoptosis in human MDA-MB-231 cells assessed as loss of membrane […] at 1.2 to 30 ug/ml using Hoechst 33342/propidium iodide staining by FACS analysis; format: functional, cell-based; conditions: TDE = time-dependent effect
MDA-MB-231 [4] = test: Induction of apoptosis in human MDA-MB-231 cells assessed as chromatin segregation after 24 hrs using Hoechst 33342/propidium iodide staining […]; format: functional, cell-based
MDA-MB-231 [5] = test: Cytotoxicity against human MDA-MB-231 cells after 48 hrs by Alamar blue assay; format: functional, cell-based; conditions: MDA-MB-231, 48 h
Method in brief: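 Cells were seeded at 5000 per well and grown for 24 h. Samples were then added from DMSO solution, with 0.1% DMSO as vehicle control. After 48 h incubation, viability was read from Alamar blue colour spectrophotometrically at 540 nm.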

MDA-MB-231 [6] = test: Induction of apoptosis in human MDA-MB-231 cells assessed as condensation of nucleus after 24 hrs using Hoechst 33342/propidium iodide staining […]; format: functional, cell-based
MDA-MB-231 [7] = test: Induction of apoptosis in human MDA-MB-231 cells assessed as chromatin condensation at 1.2 to 30 ug/ml using Hoechst 33342/propidium iodide staining […]; format: functional, cell-based; conditions: TDE = time-dependent effect
MDA-MB-231 [8] = test: Induction of apoptosis in human MDA-MB-231 cells assessed as chromatin condensation after 24 hrs using Hoechst 33342/propidium iodide staining […]; format: functional, cell-based
MDA-MB-231 [9] = test: Induction of apoptosis in human MDA-MB-231 cells assessed as condensation of cytoplasm after 24 hrs using Hoechst 33342/propidium iodide staining by FACS analysis; format: functional, cell-based
MDA-MB-231 [10] = test: Induction of apoptosis in human MDA-MB-231 cells assessed as condensation of cytoplasm at 1.2 to 30 ug/ml […]; format: functional, cell-based; conditions: TDE = time-dependent effect
MDA-MB-231 [11] = test: Cell cycle arrest in human MDA-MB-231 cells assessed as decrease in cells in S phase at 30 ug/ml after 24 hrs using annexin V/propidium iodide staining by flow cytometry (reference value: 13%); format: functional; design: scale not given: the % may be the effect or the level left; method in brief: as §1
MDA-MB-231 [12] = test: Induction of apoptosis in human MDA-MB-231 cells assessed as condensation of nucleus at 1.2 to 30 ug/ml using Hoechst 33342/propidium iodide staining […]; format: functional, cell-based; conditions: TDE = time-dependent effect
MDA-MB-231 [13] = test: Induction of apoptosis in human MDA-MB-231 cells assessed as loss of membrane […] after 24 hrs using Hoechst 33342/propidium iodide staining by FACS analysis; format: functional, cell-based
MDA-MB-231 [14] = test: Induction of apoptosis in human MDA-MB-231 cells assessed as chromatin segregation at 1.2 to 30 ug/ml using Hoechst 33342/propidium iodide staining […]; format: functional, cell-based; conditions: TDE = time-dependent effect

With `CC[C@@]1(O)C(=O)OCc2c1cc1n(c2=O)Cc2cc3ccccc3nc2-1` the Activity (MDA-MB-231 [1]) was “Dose-dependent effect” and the Activity (MDA-MB-231 [2]) was “Active”.

`C=C1[C@@H](c2ccc(O)c(OC)c2)O[C@@H](c2ccc(O)c(OC)c2)[C@@]12CCC1=C(C2)[C@@H](c2ccc(O)c(OC)c2)O[C@H]1c1ccc(O)c(OC)c1` [RAMONANIN A] was tested, and the Activity (MDA-MB-231 [3]) was “tde”, the Activity (MDA-MB-231 [4]) was “Dose-dependent effect” and the IC50 (MDA-MB-231 [5]) was 18 µM. For the same molecule, the Activity (MDA-MB-231 [6]) was “Dose-dependent effect”, the Activity (MDA-MB-231 [7]) was “tde” and the Activity (MDA-MB-231 [8]) was “Dose-dependent effect”. The Activity (MDA-MB-231 [1]) was “Dose-dependent effect”, the Activity (MDA-MB-231 [9]) was “Dose-dependent effect” and the Activity (MDA-MB-231 [10]) was “tde”. For the same molecule, the Activity (MDA-MB-231 [2]) was “Active”, the Activity (MDA-MB-231 [11]) was less than 4% and the Activity (MDA-MB-231 [12]) was “tde”. The Activity (MDA-MB-231 [13]) was “Dose-dependent effect” and the Activity (MDA-MB-231 [14]) was “tde”.

In the case of `C=C1[C@H](c2ccc(O)c(OC)c2)O[C@H](c2ccc(O)c(OC)c2)[C@@]12CCC1=C(C2)[C@@H](c2ccc(O)c(OC)c2)O[C@H]1c1ccc(O)c(OC)c1` [RAMONANIN B], the IC50 (MDA-MB-231 [5]) is reported as 18 µM, the Activity (MDA-MB-231 [1]) is reported as “Dose-dependent effect” and the Activity (MDA-MB-231 [2]) is reported as “Active”. It also gave an Activity (MDA-MB-231 [11]) of less than 4%.

With `C=C1[C@@H](c2ccc(O)c(OC)c2)O[C@@H](c2ccc(O)c(OC)c2)[C@@]12CCC1=C(C2)[C@H](c2ccc(O)c(OC)c2)O[C@@H]1c1ccc(O)c(OC)c1` [RAMONANIN C] the IC50 (MDA-MB-231 [5]) was 18 µM.

For `C=C1[C@@H](c2ccc(O)c(OC)c2)O[C@@H](c2ccc(O)c(OC)c2)[C@@]12CCC1=C(C2)[C@@H](c2ccc(O)c(OC)c2)O[C@@H]1c1ccc(O)c(OC)c1` [RAMONANIN D], the IC50 (MDA-MB-231 [5]) was 18 µM.
